Here are results for one compound from ChEMBL document CHEMBL1144149, “DNA polymerase beta inhibitors from Tetracera boiviniana” (J Nat Prod, 1999).

Usually inhibition stands for the percentage by which the read-out fell short of the control.

The target in assay [1] is DNA polymerase beta (Rattus norvegicus) (UniProt P06766). The conditions noted are these: 50 ug/mL.
The subject of the next assay is P388D1. The assay is described as follows: Potentiation of 75 nM bleomycin induced cytotoxicity in mouse P388D1 cells at 10 uM assessed as cell viability after 6 hrs by trypan blue exclusion assay. It counts as functional. The method, boiled down: (§1)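 P-388D1 suspension cells were grown in DMEM (4500 mg glucose/L) with 10% donor horse serum and antibiotics at 37 °C in 5% CO2. Cells at ca. 5 × 10^5 cells/mL were stabilized for 1 h, then exposed to compound alone or together with 75 nM bleomycin (blenoxane) for 6 h. Final DMSO was 0.25%. Viability was read by trypan blue exclusion as % of control.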

The target of assay [2] is DNA polymerase beta (Rattus norvegicus) (UniProt P06766). Conditions: 10 ug/mL.
The nature of assay [3]: Cytotoxicity against mouse P388D1 cells at 10 uM after 6 hrs by trypan blue exclusion assay. It counts as functional. The method in brief:
as §1

Consider `C=C(C)[C@@H]1CC[C@]2(C(=O)O)CC[C@]3(C)[C@H](CC[C@@H]4[C@@]5(C)CC[C@H](O)C(C)(C)[C@@H]5CC[C@]43C)[C@@H]12` [BETULINIC ACID], for which the inhibition was 96% in assay [1] and 63% in assay [2]. For the same compound, the results for the Activity (in the assay on P388D1; in assay [3]) were 70% and 99%, respectively.
